Drawing on ChEMBL document CHEMBL1147895, “Novel synthetic approach to N-aryl-4-(3-pyridyl)thiazol-2-amine and analogues using HMCM-41 as catalyst, and their biological evaluation as human platelet aggregation inhibitors” (Eur J Med Chem, 2007), this text covers IC50 for 18 compounds.

The term IC50 denotes the concentration needed to halve the response being measured. The low end stands for greater potency in that assay, the high end for weaker potency in that assay.

Molecules are shown by their SMILES.

For the assay, the system named is Platelet. The assay can be described thus: Inhibition of ADP-induced human platelet aggregation. Format: functional, cell-based. Summed up:
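Human PRP from fasted, medication-free healthy male volunteers: citrated blood (0.38% final) spun at 800 rpm for 10 min; PPP from a 2500 rpm, 10 min spin. Compounds in DMSO (0.01% final) preincubated 2 min at 37 °C before ADP activation. Born turbidimetry; maximum curve height read, % inhibition versus vehicle; IC50 from linear regression of % inhibition against concentration.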

Consider `CC(C)(C(=O)O)N1CCC(Nc2nc(-c3ccc(C(=N)N)cc3)cs2)CC1`, for which the IC50 is more than 10000 nM.
`N=C(N)c1ccc(-c2csc(N(CCC(=O)O)C3CCN(CC(=O)O)CC3)n2)cc1` gave a concentration for half-maximal inhibition (IC50) of 46 nM.
Under `N=C(N)c1ccc(-c2csc(N(Cc3ccccc3)C3CCN(CC(=O)O)CC3)n2)cc1` stands 230 nM; under `N=C(N)c1ccc(-c2csc(NC3CCN(CCC(=O)O)CC3)n2)cc1`, 1800 nM.
The same measure for `N=C(N)c1ccc(-c2csc(NC3CCN(CC(=O)O)CC3)n2)cc1`: 42 nM; for `N=C(N)c1ccc(-c2csc(NC3CCN(C(C(=O)O)c4ccccc4Cl)CC3)n2)cc1` (stereo not drawn): 6000 nM; for `N=C(N)c1ccc(-c2csc(NC3CCN(C(C(=O)O)c4ccccc4)CC3)n2)cc1` (stereo not drawn): 65 nM.
`CN(c1nc(-c2ccc(C(=N)N)cc2)cs1)C1CCN(CC(=O)O)CC1` displayed a half-maximal inhibitory concentration (IC50) of 160 nM.
Under `N=C(N)c1ccc(-c2csc(N(CCCC(=O)O)C3CCN(CC(=O)O)CC3)n2)cc1` stands 96 nM; under `N=C(N)c1ccc(-c2csc(N(CC(=O)O)C3CCN(CC(=O)O)CC3)n2)cc1`, 170 nM; under `N=C(N)c1ccc(-c2csc(NC3CCN(C(CC(=O)O)C(=O)O)CC3)n2)cc1` (stereo not drawn), 85 nM.
The same measure for `CC(C(=O)O)N1CCC(Nc2nc(-c3ccc(C(=N)N)cc3)cs2)CC1` (stereo not drawn): 250 nM; for `CCc1ccccc1Nc1nc(-c2cccnc2)cs1`: 1350 nM; for `CCc1cccc(CC)c1Nc1nc(-c2cccnc2)cs1`: 2190 nM.
The same measure for `Fc1ccccc1Nc1nc(-c2cccnc2)cs1`: 484 nM; for `c1cncc(-c2csc(Nc3cccc4ccccc34)n2)c1`: 2890 nM; for `Nc1nc(-c2cccnc2)c[s+]1[O-]` (stereo not drawn): 1410 nM.
`Cc1ccc(Nc2nc(-c3cccnc3)cs2)cc1` yielded an IC50 of 2000 nM.
